Assay results: ChEMBL document CHEMBL4004861, “Novel 2,3-disubstituted quinazoline-4(3H)-one molecules derived from amino acid linked sulphonamide as a potent malarial antifolates for DHFR inhibition” (Eur J Med Chem, 2017)
Values after ≈ are worked out from the molar mass of the structure shown. One block for each compound: values may come before it.

Tests used:
Plasmodium falciparum [1] = experiment: Antimalarial activity against Plasmodium falciparum; assay type: functional
In short: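 Drug stocks diluted in complete medium (RPMI 1640 plus 10% human serum) over seven dilutions, 0.0001 up to 100 mg/mL as printed. Reference antimalarials run as positive controls in every experiment. Percent inhibition at each concentration was calculated against untreated control to give IC50.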

Plasmodium falciparum [2] = experiment: Antimalarial activity against Plasmodium falciparum assessed as reduction in parasitic LDH activity by Malstat reagent based spectrophotometric method; assay type: functional
In short: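 Parasite lactate dehydrogenase (Malstat) read spectrophotometrically at 650 nm. Compounds were in RPMI 1640 with 10% human serum, seven dilutions.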

Plasmodium falciparum [3] = experiment: Antimalarial activity against Plasmodium falciparum infected in RBC after 5 days by MTT assay; assay type: functional
In short: (§1)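 MTT reduction, run in parallel on infected and on normal uninfected RBC cultures and read at 565 and 690 nm. Compounds were in RPMI 1640 with 10% human serum, seven dilutions. Drug-free, parasite-free RBC cultures were set as maximum activity, with untreated, uninfected and cell-free controls. EC50 (parasite) and CC50 (RBC) were derived, and SI = CC50/EC50.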

[4] = Selectivity index, ratio of CC50 for RBC (unknown origin) to EC50 for Plasmodium falciparum infected in RBC; in short: as §1
Dihydrofolate reductase = molecular target: T1, Dihydrofolate reductase (Bos taurus, UniProt P00376); experiment: Inhibition of bovine liver DHFR using FH2 as substrate preincubated for 2 mins followed by substrate addition in presence of NADPH
T1 sequence (P00376 whole entry): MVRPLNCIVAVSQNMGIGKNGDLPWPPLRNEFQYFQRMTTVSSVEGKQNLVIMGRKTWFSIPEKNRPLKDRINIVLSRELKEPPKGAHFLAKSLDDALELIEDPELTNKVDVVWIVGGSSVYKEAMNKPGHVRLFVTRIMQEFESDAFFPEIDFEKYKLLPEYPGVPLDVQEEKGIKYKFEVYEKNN

Vero = experiment: Cytotoxicity against African green monkey Vero cells assessed as reduction in cell viability up to 15 ug/ml after 72 hrs by MTT assay; assay type: cell-based; conditions: chlorocebus sabaeus
In short: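 Vero cells were exposed to compounds for 72 h at 37 °C, with MTT conversion to formazan read at 540 nm. Viability was calculated relative to cells treated with 0.1% DMSO medium. Triplicate treatments; IC50 derived. Cells were tested up to 15 µg/mL.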

[5] = Selectivity index, ratio of IC50 for African green monkey Vero cells to IC50 for bovine liver DHFR
In short: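 Bovine liver DHFR (0.02 units) in 50 mM Tris-HCl pH 7.4 with 50 µM NADPH, compounds in DMSO at final 10⁻¹¹–10⁻⁵ M, total volume 2.0 ml. Mixture held 2 min at room temperature, then started with 25 µM FH2, and ΔA/min at 340 nm recorded. […] SI = Vero IC50 / DHFR IC50, triplicate averages.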

IC50 (Plasmodium falciparum [1]): 0.78 µg/mL (≈ 1.58 µM)
SMILES: COc1cccc(-n2c(C(CC(C)C)NS(=O)(=O)c3ccc(N)cc3)nc3ccccc3c2=O)c1 (stereo not drawn)

IC50 (Plasmodium falciparum [1]): 1.05 µg/mL (≈ 2.2 µM)
SMILES: CC(C)CC(NS(=O)(=O)c1ccc(N)cc1)c1nc2ccccc2c(=O)n1Nc1ccccc1 (stereo not drawn)

IC50 (Plasmodium falciparum [1]): 0.068 µg/mL (≈ 0.137 µM) | IC50 (Plasmodium falciparum [2]): 96.38 ppm | IC50 (Dihydrofolate reductase): 56.3 nM
SMILES: CC(C)CC(NS(=O)(=O)c1ccc(N)cc1)c1nc2ccccc2c(=O)n1-c1ccc(Cl)cc1 (stereo not drawn)
EC50 (Plasmodium falciparum [3]): 115.61 ppm | Ratio CC50/EC50 [4]: 87.7 | Activity (Vero): Non-Toxic | Ratio IC50 [5]: 535.71

IC50 (Plasmodium falciparum [1]): 0.136 µg/mL (≈ 0.274 µM)
SMILES: CC(C)CC(NS(=O)(=O)c1ccc(N)cc1)c1nc2ccccc2c(=O)n1-c1ccccc1Cl (stereo not drawn)

IC50 (Plasmodium falciparum [1]): 0.38 µg/mL (≈ 1.31 µM)
SMILES: COc1cc(Cc2cnc(N)nc2N)cc(OC)c1OC [TRIMETHOPRIM]

IC50 (Plasmodium falciparum [1]): 0.068 µg/mL (≈ 0.138 µM) | IC50 (Plasmodium falciparum [2]): 8317 ppm | IC50 (Dihydrofolate reductase): 97.4 nM
SMILES: COc1ccc(-n2c(C(CC(C)C)NS(=O)(=O)c3ccc(N)cc3)nc3ccccc3c2=O)cc1 (stereo not drawn)
EC50 (Plasmodium falciparum [3]): 1009 ppm | Ratio CC50/EC50 [4]: 19500 | Activity (Vero): Non-Toxic | Ratio IC50 [5]: 312.5

IC50 (Plasmodium falciparum [1]): 0.78 µg/mL (≈ 1.44 µM)
SMILES: CC(C)CC(NS(=O)(=O)c1ccc(N)cc1)c1nc2ccccc2c(=O)n1-c1cccc(Br)c1 (stereo not drawn)

IC50 (Plasmodium falciparum [1]): 0.92 µg/mL (≈ 1.81 µM)
SMILES: CC(C)CC(NS(=O)(=O)c1ccc(N)cc1)c1nc2ccccc2c(=O)n1-c1ccccc1[N+](=O)[O-] (stereo not drawn)

IC50 (Plasmodium falciparum [1]): 1.01 µg/mL (≈ 2.11 µM)
SMILES: CC(C)CC(NS(=O)(=O)c1ccc(N)cc1)c1nc2ccccc2c(=O)n1-c1ccccc1F (stereo not drawn)

IC50 (Dihydrofolate reductase): 31.3 nM
SMILES: CCN(CC)CCCC(C)Nc1ccnc2cc(Cl)ccc12 (stereo not drawn) [CHLOROQUINE]
EC50 (Plasmodium falciparum [3]): 28.97 ppm

IC50 (Plasmodium falciparum [1]): 0.68 µg/mL (≈ 1.47 µM)
SMILES: CC(C)CC(NS(=O)(=O)c1ccc(N)cc1)c1nc2ccccc2c(=O)n1-c1ccccc1 (stereo not drawn)

IC50 (Plasmodium falciparum [1]): 0.67 µg/mL (≈ 1.41 µM)
SMILES: Cc1ccc(-n2c(C(CC(C)C)NS(=O)(=O)c3ccc(N)cc3)nc3ccccc3c2=O)cc1 (stereo not drawn)

IC50 (Plasmodium falciparum [1]): 0.84 µg/mL (≈ 1.65 µM)
SMILES: CC(C)CC(NS(=O)(=O)c1ccc(N)cc1)c1nc2ccccc2c(=O)n1-c1ccc([N+](=O)[O-])cc1 (stereo not drawn)

IC50 (Plasmodium falciparum [1]): 0.72 µg/mL (≈ 1.51 µM)
SMILES: Cc1ccccc1-n1c(C(CC(C)C)NS(=O)(=O)c2ccc(N)cc2)nc2ccccc2c1=O (stereo not drawn)

IC50 (Plasmodium falciparum [1]): 1.28 µg/mL (≈ 2.69 µM)
SMILES: Cc1cccc(-n2c(C(CC(C)C)NS(=O)(=O)c3ccc(N)cc3)nc3ccccc3c2=O)c1 (stereo not drawn)

IC50 (Plasmodium falciparum [1]): 0.78 µg/mL (≈ 1.54 µM)
SMILES: CC(C)CC(NS(=O)(=O)c1ccc(N)cc1)c1nc2ccccc2c(=O)n1-c1cccc([N+](=O)[O-])c1 (stereo not drawn)

IC50 (Plasmodium falciparum [1]): 1.12 µg/mL (≈ 2.33 µM)
SMILES: CC(C)CC(NS(=O)(=O)c1ccc(N)cc1)c1nc2ccccc2c(=O)n1-c1ccc(F)cc1 (stereo not drawn)

IC50 (Plasmodium falciparum [1]): 0.068 µg/mL (≈ 0.126 µM) | IC50 (Plasmodium falciparum [2]): 37240 ppm | IC50 (Dihydrofolate reductase): 161 nM
SMILES: CC(C)CC(NS(=O)(=O)c1ccc(N)cc1)c1nc2ccccc2c(=O)n1-c1ccc(Br)cc1 (stereo not drawn)
EC50 (Plasmodium falciparum [3]): 1909 ppm | Ratio CC50/EC50 [4]: 15.3 | Activity (Vero): Non-Toxic | Ratio IC50 [5]: 172.14

IC50 (Plasmodium falciparum [1]): 0.068 µg/mL (≈ 0.137 µM) | IC50 (Plasmodium falciparum [2]): 524.8 ppm | IC50 (Dihydrofolate reductase): 72.4 nM
SMILES: CC(C)CC(NS(=O)(=O)c1ccc(N)cc1)c1nc2ccccc2c(=O)n1-c1cccc(Cl)c1 (stereo not drawn)
EC50 (Plasmodium falciparum [3]): 368.97 ppm | Ratio CC50/EC50 [4]: 50.6 | Activity (Vero): Non-Toxic | Ratio IC50 [5]: 416.66

IC50 (Plasmodium falciparum [1]): 0.068 µg/mL (≈ 0.126 µM) | IC50 (Plasmodium falciparum [2]): 3380 ppm | IC50 (Dihydrofolate reductase): 168 nM
SMILES: CC(C)CC(NS(=O)(=O)c1ccc(N)cc1)c1nc2ccccc2c(=O)n1-c1ccccc1Br (stereo not drawn)
EC50 (Plasmodium falciparum [3]): 2831 ppm | Ratio CC50/EC50 [4]: 20.6 | Activity (Vero): Non-Toxic | Ratio IC50 [5]: 164.83

IC50 (Plasmodium falciparum [1]): 0.72 µg/mL (≈ 1.46 µM)
SMILES: COc1ccccc1-n1c(C(CC(C)C)NS(=O)(=O)c2ccc(N)cc2)nc2ccccc2c1=O (stereo not drawn)

IC50 (Plasmodium falciparum [1]): 0.25 µg/mL (≈ 1.01 µM)
SMILES: CCc1nc(N)nc(N)c1-c1ccc(Cl)cc1 [PYRIMETHAMINE]
